Test results from ChEMBL document CHEMBL1155599, “Ancistrolikokines A-C: new 5,8'-coupled naphthylisoquinoline alkaloids from Ancistrocladus likoko” (J Nat Prod, 2000).
≈ marks a conversion by molar mass, not a printed value.

Columns and labels:
Plasmodium falciparum [1] = experiment: Antimalarial activity after 48 hrs against Plasmodium falciparum NF54 infected human erythrocytes by [3H]hypoxanthine uptake; format: functional, organism-based
Procedure, shortened: (§1)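 Modified [3H]hypoxanthine incorporation assay; infected human red blood cells exposed to serial drug dilutions for 48 h at 37 °C under reduced O2/elevated CO2, then [3H]hypoxanthine added and incubated a further 24 h; harvested on glass fiber filters, scintillation counted. IC50 from sigmoidal inhibition curve; duplicates, repeated at least once. NF54 is drug-sensitive, K1 is chloroquine/pyrimethamine-resistant.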

Plasmodium falciparum [2] = experiment: Antimalarial activity after 48 hrs against Plasmodium falciparum K1 infected human erythrocytes by [3H]hypoxanthine uptake; format: functional, organism-based; procedure, shortened: as §1
[3] = Cytotoxicity against rat L6 cells after 72 hrs; format: cell-based; conditions: read-out: MIC

Structure (SMILES) | IC50 (Plasmodium falciparum [1]) [µg/mL] | IC50 (Plasmodium falciparum [2]) [µg/mL] | MCC at 72 h [3] [µg/mL]
COc1cc(O)c2c(c1-c1ccc(O)c3c(OC)cc(C)cc13)C[C@@H](C)N(C)[C@@H]2C [ANCISTROLIKOKINE A] | 0.191 (≈ 0.469 µM) | 0.14 (≈ 0.344 µM) | 90
COc1cc(O)c(-c2ccc(OC)c3c(O)cc(C)cc23)c2c1[C@H](C)N[C@H](C)C2 [ANCISTROLIKOKINE B] | 0.538 (≈ 1.37 µM) | 0.208 (≈ 0.529 µM) | 30
COc1cc(O)c(-c2ccc(OC)c3c(O)cc(C)cc23)c2c1[C@@H](C)N(C)[C@H](C)C2 [ANCISTROLIKOKINE C] | 6.23 (≈ 15.3 µM) | 0.924 (≈ 2.27 µM) | 
COc1cc(C)cc2c(-c3c(O)cc(O)c4c3C[C@@H](C)N[C@@H]4C)ccc(O)c12 [KORUPENSAMINE A] | 0.024 (≈ 0.0632 µM) | 0.072 (≈ 0.19 µM) | 100
